From ChEMBL document CHEMBL4376807, “Hydroxamic Acid Derivatives of β-Carboline/Hydroxycinnamic Acid Hybrids Inducing Apoptosis and Autophagy through the PI3K/Akt/mTOR Pathways” (J Nat Prod, 2019) come the findings set out here.

Assay [1] can be described thus: Inhibition of PI3K/AKT/mTOR signaling in human Bel7402 cells assessed as reduction in mTOR phosphorylation after 24 to 72 hrs by Western blot analysis. Format: cell-based. A digest of the protocol: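 Bel7402 cells (1.5 × 10^5/mL) exposed to compound at 1.0 and 2.5 μM for 24 or 72 h. Lysates (0.05 mg/lane) separated on 12% SDS-PAGE and blotted to nitrocellulose. Probed for total Akt, phospho-Akt (Ser473), total mTOR and phospho-mTOR, HRP secondary, chemiluminescent detection. Quantified from three separate assays, mean ± SD.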

A further assay deals with Histone deacetylase 3 (Homo sapiens, UniProt O15379). As to the kind of experiment: Inhibition of human HDAC3 using Boc-Lys (Ac)-AMC as substrate incubated for 60 mins by fluorimetric assay.
For a further assay, the species on record is Homo sapiens. As to the kind of experiment: Selectivity ratio of IC50 for human HDAC3 to IC50 for human HDAC6. A digest of the protocol: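 Recombinant human HDAC1, 3, 6 and 8 (fluorimetric kit) incubated with compound over a range of concentrations and Boc-Lys(Ac)-AMC substrate at 37 °C for 60 min. Reaction quenched with lysine developer; after 30 min, fluorescence read at ex 355/em 460 nm. Inhibition taken relative to control and IC50 fitted; ratios built from these IC50s.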

For assay [2], the system named is Bel-7402. As to the kind of experiment: Induction of apoptosis in human Bel7402 cells assessed as increase in cleaved caspase-3 level at 1 uM after 72 hrs by Western blot analysis. Format: functional, cell-based. A digest of the protocol:
(§1)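 Subconfluent Bel7402 cells (1.5 × 10^5/mL) exposed to vehicle or compound for 72 h, then lysed. Lysates (0.05 mg/lane) run on 12% SDS-PAGE, transferred to nitrocellulose, blocked in 5% nonfat milk. Probed for Bax, Bcl-2, cleaved caspase-3 and cleaved PARP, with HRP secondary and chemiluminescence. Levels normalized to β-actin; three separate assays, mean ± SD.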

In assay [3] the test system is Bel-7402. As to the kind of experiment: Antiproliferative activity against human Bel7402 cells at 0.2 to 5 uM after 72 hrs by MTT assay. Format: functional, cell-based. The gist of the method:
(§2)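 Cells grown in DMEM with 10% heat-inactivated FBS, penicillin/streptomycin, 37 °C, 5% CO2. Seeded at 10^4 cells/mL overnight, then exposed to a range of compound concentrations for 72 h; 0.1% DMSO negative control. MTT (5 mg/mL stock) added, absorbance read at 570 nm; percent inhibition from three independent experiments, mean ± SD.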

The subject of assay [4] is Bel-7402. Description: Induction of autophagy in human Bel7402 cells assessed as upregulation of LC3-2 level at 1 uM after 24 to 72 hrs by Western blot analysis. The format is functional, cell-based. The gist of the method: (§3)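 Bel7402 cells (1.5 × 10^5/mL) exposed to compound at indicated doses, or vehicle, for 24 or 72 h. Lysates (0.05 mg/lane) separated on 12% SDS-PAGE, blotted to nitrocellulose, blocked in 5% milk. Probed with anti-LC3, anti-p62 and anti-beclin-1, HRP secondary, chemiluminescent detection. Levels quantified relative to β-actin; three separate assays, mean ± SD.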

Assay [5] relates to Bel-7402. Description: Induction of autophagy in human Bel7402 cells assessed as upregulation of LC3-2 level at 5 uM after 24 to 72 hrs by Western blot analysis. The format is functional, cell-based. A digest of the protocol: as §3
In the next assay the test system is Bel7402/5-FU. Description: Antiproliferative activity against human Bel7402/5-FU cells at 0.2 to 5 uM after 72 hrs by MTT assay. Format: functional, cell-based. A digest of the protocol:
as §2

Assay [6] deals with Bel-7402. As to the kind of experiment: Induction of autophagy in human Bel7402 cells assessed as accumulation of autophagic vacuoles at 5 uM after 24 hrs by acridine orange staining based fluorescence microscopic method. The format is functional, cell-based. A digest of the protocol: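 Bel7402 cells (10 000) cultured overnight, then exposed to compound at 1.0 or 5.0 μM, or vehicle. Stained with 1 mg/mL acridine orange for 15−20 min, then dye removed. Red versus green fluorescence viewed by fluorescence microscopy at 400×. Representative images from three independent experiments.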

The test system of another assay is HepG2. As to the kind of experiment: Antiproliferative activity against human HepG2 cells after 72 hrs by MTT assay. The note with it: HepG2, 72 h. Format: functional, cell-based.
For assay [7], the system named is Bel-7402. Description: Induction of apoptosis in human Bel7402 cells assessed as decrease in Bcl-2 expression after 72 hrs by Western blot analysis. Format: functional, cell-based. The gist of the method: as §1

pIC50: −log10 of the molar value. Active and inactive are the calls of the source. No cut-off for these calls is given here.

Sequence of Histone deacetylase 3 (O15379 whole entry): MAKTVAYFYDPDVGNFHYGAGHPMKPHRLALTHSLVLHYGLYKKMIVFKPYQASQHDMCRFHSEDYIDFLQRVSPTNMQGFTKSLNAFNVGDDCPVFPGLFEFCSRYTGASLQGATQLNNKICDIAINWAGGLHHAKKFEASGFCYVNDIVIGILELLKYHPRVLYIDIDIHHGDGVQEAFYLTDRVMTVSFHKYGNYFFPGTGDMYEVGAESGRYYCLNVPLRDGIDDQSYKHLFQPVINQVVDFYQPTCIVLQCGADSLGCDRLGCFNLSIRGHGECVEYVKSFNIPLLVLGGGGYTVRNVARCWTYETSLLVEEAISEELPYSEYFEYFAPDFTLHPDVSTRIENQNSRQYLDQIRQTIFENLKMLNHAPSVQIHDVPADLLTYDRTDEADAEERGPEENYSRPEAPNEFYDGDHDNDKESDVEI

As to `COc1ccc(-c2nc(NCCCOc3ccc(/C=C/C(=O)NO)cc3OC)cc3c2[nH]c2ccccc23)cc1`, the inhibition entry in assay [1] is “Dose-dependent effect”. The results for the negative-log IC50 (pIC50) at Histone deacetylase 3 and in the assay with HepG2 were 6.83 and 5.85, respectively. Besides, in the assay filed under Homo sapiens, the Ratio IC50 is 7 to 11. In addition, the result in the assay with Bel-7402 [2], in the assay on Bel-7402 [3], in the assay with Bel-7402 [4], in the assay with Bel-7402 [5], in the assay on Bel7402/5-FU and in the assay with Bel-7402 [6] was Active. Besides, the Activity entry with Bel-7402 [7] was “Dose-dependent effect”.
